Here are results for 39 compounds from ChEMBL document CHEMBL3272343, “Etodolic acid and related compounds. Chemistry and antiinflammatory actions of some potent di- and trisubstituted 1, 3, 4, 9-tetrahydropyrano[3, 4-b]indole-1-acetic acids” (J Med Chem, 1976).

Active and inactive are the calls of the source. The calls are words filed in the database; no cut-off is given here.

In data set [1] the test system is Rattus norvegicus. Nature of the data set: Antiinflammatory activity in rat assessed as inhibition of adjuvant-induced arthritis administered for 9 days into foot pad 14 days after adjuvant challenge measured on day 22 by mercury displacement analysis. Type of data set: functional. The method in brief:
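Oral dosing in groups of six rats with established adjuvant arthritis (Mycobacterium butyricum in mineral oil, injected into left hind foot pad). Treatment ran from day 14 to day 22 (9 po administrations). Injected-paw volume was measured by mercury displacement. A decrease of 0.5 ml or more counted as a therapeutic effect. ED50 was derived by probit analysis of responder counts. Maximum screening dose was 100 mg/kg.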

Data set [2] concerns Rattus norvegicus. Nature of the data set: Antiinflammatory activity in rat assessed as inhibition of adjuvant-induced arthritis at 25 mg/kg administered for 9 days into foot pad 14 days after adjuvant challenge measured on day 22 by mercury displacement analysis. Type of data set: functional, organism-based. Also on record: dose 25 mg/kg. In outline:
(§1)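 Therapeutic test in groups of six rats with adjuvant arthritis (Mycobacterium butyricum in mineral oil, left hind foot pad). Oral treatment ran from day 14 to day 22 (9 po doses). Injected-paw volume was measured by mercury displacement. Rats whose paw shrank by 0.5 ml or more were scored as showing a therapeutic effect; smaller changes counted as negative.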

In data set [3] the test system is Rattus norvegicus. Description: Antiinflammatory activity in po dosed rat assessed as inhibition of carrageenin-induced paw edema. It is filed as functional. A general note: The carrageenan paw model is a standard test of acute inflammation.
Data set [4] in a line: Therapeutic index, ratio of UD50 for 8 hrs starved po dosed Charles River rat to ED50 for rat assessed as inhibition of adjuvant-induced arthritis. Type of data set: organism-based. Particulars: in vivo, read-out: TI. The method in brief: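 Ratio of UD50 to ED50. UD50 came from starved (8 hr) male Charles River rats dosed orally and was calculated graphically. ED50 came from the 9-dose oral adjuvant-arthritis therapeutic test (day 14–22, mercury-displacement paw volume, ≥0.5 ml decrease as responder) and was derived by probit analysis.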

Data set [5] in a line: Gastrointestinal toxicity in 8 hrs starved po dosed Charles River rat assessed as ulcerogenic effect after 18 hrs. It is filed as organism-based. Particulars: in vivo, read-out: UD50. In outline:
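Acute ulcerogenicity in male Charles River rats (180–200 g), housed in individual cages and starved 8 hr before oral dosing. UD50 was calculated graphically.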

The test system of data set [6] is Rattus norvegicus. Nature of the data set: Antiinflammatory activity in rat assessed as inhibition of adjuvant-induced arthritis at 50 mg/kg administered for 9 days into foot pad 14 days after adjuvant challenge measured on day 22 by mercury displacement analysis. Also on record: dose 50 mg/kg. Type of data set: functional, organism-based. The method in brief:
as §1

Data set [7] relates to Rattus norvegicus. Nature of the data set: Antiinflammatory activity in rat assessed as inhibition of adjuvant-induced arthritis at 20 mg/kg administered for 9 days into foot pad 14 days after adjuvant challenge measured on day 22 by mercury displacement analysis. Type of data set: functional, organism-based. The arrangement: dose 20 mg/kg. In outline:
as §1

With `CCC(C)c1cccc2c3c([nH]c12)C(CC)(CC(=O)O)OCC3` (centres undefined), the ED50 (in general, the dose at which the effect has come halfway, by size or by number of responders) in data set [1] came to 2.6 mg/kg.
The same measure, in the same setting: for `CCC1(CC(=O)O)OCCc2c1[nH]c1c(C(C)C)cccc21` (centres undefined) the value was 1.6 mg/kg; for `CCC1(CC(=O)O)OCCc2c1[nH]c1c(OC)ccc(OC)c21` (centres undefined), 100 mg/kg.
Regarding `CCC1(CC(=O)O)OCCc2c1[nH]c1ccc(Br)cc21` (centres undefined), the inhibition entry in data set [2] was “inactive”.
With `CCC1(CC(=O)O)OCCc2c1[nH]c1c(C3CC3)cccc21` (centres undefined), the ED50 in data set [1] came out at 1 mg/kg.
Same read-out and setting: the value for `CCCc1cccc2c3c([nH]c12)C(CCC)(CC(=O)O)OCC3` (centres undefined) was 6 mg/kg; that for `CCCC1(CC(=O)O)OCCc2c1[nH]c1cccc(C)c21` (centres undefined) was 10 mg/kg.
On the same count and under the same terms, the value for `CCC1(CC(=O)O)OCCc2c1[nH]c1cc(C(F)(F)F)ccc21` (centres undefined) was 1.2 mg/kg.
With `CCC1(CC(=O)O)OCCc2c1[nH]c1cc(Cl)ccc21` (centres undefined), the ED50 in data set [1] is 3.2 mg/kg.
The same measure, in the same setting: for `CCC1(CC(=O)O)OCCc2c1[nH]c1c(Cl)c(C)ccc21` (centres undefined) the value was 4.1 mg/kg.
Still for that read-out and setting: for `CCC1(CC(=O)O)OCCc2c1[nH]c1c(Cl)ccc(Cl)c21` (centres undefined) the value was 5.5 mg/kg.
Regarding `CCC1(CC(=O)O)OCCc2c1[nH]c1c(C)c(F)ccc21` (centres undefined), in data set [3], the ED30 was found to be 37 mg/kg. The selectivity ratio in data set [4] is 29. The TD50 at 18 h in data set [5] was 26 mg/kg. The 50% effective dose (ED50) in data set [1] was determined as 0.9 mg/kg.
With `CCCC1(CC(=O)O)OCCc2c1[nH]c1c(C)c(Cl)ccc21` (centres undefined), the ED50 in data set [1] came to 3.4 mg/kg.
Still for that read-out and setting: the value for `CCC1(CC(=O)O)OCCc2c1[nH]c1c(C3CCCCC3)cccc21` (centres undefined) was greater than 10 mg/kg.
In the case of `CCC1(CC(=O)O)OCCc2c1[nH]c1c(C)c(Cl)ccc21` (centres undefined), in data set [3], the ED30 was determined as 15 mg/kg. In addition, the selectivity ratio in data set [4] worked out at 41. Moreover, the TD50 at 18 h in data set [5] came to 25 mg/kg. The 50% effective dose (ED50) in data set [1] was determined as 0.6 mg/kg.
With `CCCC1(CC(=O)O)OCCc2c1[nH]c1ccc(C)cc21` (centres undefined), in data set [2], the inhibition result is “inactive”.
As for `CCC1(CC(=O)O)OCCc2c1[nH]c1ccc(F)cc21` (centres undefined), the ED50 in data set [1] was 5 mg/kg.
Take `CCC1(CC(=O)O)OCCc2c1[nH]c1c(C)cccc21` (centres undefined): the 50% effective dose (ED50) in data set [1] amounted to 4.3 mg/kg.
`CCC1(CC(=O)O)OCCc2c1[nH]c1c(CC(C)C)cccc21` (centres undefined): in data set [1], the ED50 was determined as 5 mg/kg.
Still for that read-out and setting: the value for `CCC1(CC(=O)O)OCCc2c1[nH]c1cc(F)ccc21` (centres undefined) was 3 mg/kg; that for `CCC1(CC(=O)O)OCCc2c1[nH]c1cccc(C)c21` (centres undefined) was 11 mg/kg; that for `CCC1(CC(=O)O)OCCc2c1[nH]c1c(Cl)cccc21` (centres undefined) was 2.4 mg/kg.
For `CCc1cccc2c3c([nH]c12)C(CC)(CC(=O)O)OCC3` (centres undefined) [ETODOLAC], the selectivity ratio in data set [4] was found to be 85. The TD50 at 18 h in data set [5] amounted to 60 mg/kg. In data set [1], the ED50 was determined as 0.7 mg/kg.
Regarding `CCC1(CC(=O)O)OCCc2c1[nH]c1cccc(Cl)c21` (centres undefined), the ED50 in data set [1] came to 7 mg/kg.
Same read-out and setting: the value for `CCC1(CC(=O)O)OCCc2c1[nH]c1c(C)ccc(C)c21` (centres undefined) was 3.2 mg/kg.
As for `CCCC1(CC(=O)O)OCCc2c1[nH]c1cc(C)ccc21` (centres undefined), the inhibition result in data set [6] was “inactive”.
For the compound `CCCC1(CC(=O)O)OCCc2c1[nH]c1cc(OC)ccc21` (centres undefined), in data set [2], the inhibition entry was “inactive”.
With `CCCC1(CC(=O)O)OCCc2c1[nH]c1c(CC)cccc21` (centres undefined), the ED50 in data set [1] was 7.4 mg/kg.
Same read-out and setting: the value for `CCCC1(CC(=O)O)OCCc2c1[nH]c1c(C)cccc21` (centres undefined) was 11.8 mg/kg.
Take `CCCCC1C(=O)N(c2ccccc2)N(c2ccccc2)C1=O` [PHENYLBUTAZONE]: the TD50 at 18 h in data set [5] turned out to be 100 mg/kg. The ED50 in data set [1] stood at 5.4 mg/kg.
For the compound `CCCCc1cccc2c3c([nH]c12)C(CC)(CC(=O)O)OCC3` (centres undefined), in data set [7], the inhibition result is “inactive”.
As to `CCC1(CC(=O)O)OCCc2c1[nH]c1c(OC)cccc21` (centres undefined), the outcome in data set [2] was inactive.
`CCC1(CC(=O)O)OCCc2c1[nH]c1c(Cl)c(Cl)ccc21` (centres undefined): in data set [1], the ED50 was 1.1 mg/kg.
On the same count and under the same terms, for `CCCC1(CC(=O)O)OCCc2c1[nH]c1cc(Cl)ccc21` (centres undefined) the value was 3.7 mg/kg; for `CCC1(CC(=O)O)OCCc2c1[nH]c1c(C(C)(C)C)cccc21` (centres undefined), 1.9 mg/kg; for `CCC1(CC(=O)O)OCCc2c1[nH]c1c(C3CCCC3)cccc21` (centres undefined), greater than 5 mg/kg.
`CCCC1(CC(=O)O)OCCc2c1[nH]c1cccc(Cl)c21` (centres undefined): the ED50 in data set [1] was greater than 25 mg/kg.
As to `COc1ccc2c(c1)c(CC(=O)O)c(C)n2C(=O)c1ccc(Cl)cc1` [INDOMETHACIN], the ED30 in data set [3] came out at 1.3 mg/kg. Also, the selectivity ratio in data set [4] came out at 30. The TD50 at 18 h in data set [5] amounted to 6 mg/kg. Further, the ED50 in data set [1] worked out at 0.2 mg/kg.
For the compound `CCCc1cccc2c3c([nH]c12)C(CC)(CC(=O)O)OCC3` (centres undefined), the ED30 in data set [3] turned out to be 10 mg/kg. The selectivity ratio in data set [4] came out at 50. Further, the TD50 at 18 h in data set [5] stood at 20 mg/kg. The ED50 in data set [1] was found to be 0.4 mg/kg.
